# Bioassay records as filed in PubChem.
# In the library only some 2.4% were active in any assay of this set; here they are far more common.
# Measles CPE – protection of cells from measles virus. Measles virus-infected cells, CPE protection, absorbance. protection (pct of control), % at 4 µM. 1.5% of 140,000 active. AID 841; in the data active means protection mostly above about 24%, no sharp cut-off; inactive means mostly below about 26%
# Efa HMGR inh – blocks class II HMG-CoA reductase of Enterococcus faecalis; inhibition, % at 10 µM; purified E. faecalis HMGR, NADPH absorbance 340 nm kinetic; 0.41% of 190,000 active;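 active means inhibition above a set limit, the median over all tested compounds plus 3 SD, cut at about 9.5% in these data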;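 further: enzyme runs in reverse so mevalonate oxidation gives rising NADPH absorbance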
# Yeast lifespan up – extends the lifespan of yeast; S. cerevisiae growth with nicotinamide, OD615; deaD strain in restrictive glucose medium; 0.68% of 130,000 active; inhibition of the nicotinamide effect, % at 10 µM; AID 775;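 active means inhibition above a set limit, placed 3 SD over the median of all compounds, cut at about 26% in these data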
#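 assay system = DeaD-strain S. cerevisiae | buffer or medium = restrictive glucose medium | reagent = 1.5 mM nicotinamide | compound = 10 µM single point, 0.25% DMSO | incubation = 48 h compound exposure at 30 °C, humidified | signal = OD615 measurement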
# Rad51 HR inh – blocks human Rad51 in homologous recombination | hRad51 DNA strand exchange, fluorescence dequenching | 0.085% of 200,000 active | inhibition, % at 10 µM;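 active means inhibition above 40% at the single screening dose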
# Target sequence (Q06609 whole entry, looked up): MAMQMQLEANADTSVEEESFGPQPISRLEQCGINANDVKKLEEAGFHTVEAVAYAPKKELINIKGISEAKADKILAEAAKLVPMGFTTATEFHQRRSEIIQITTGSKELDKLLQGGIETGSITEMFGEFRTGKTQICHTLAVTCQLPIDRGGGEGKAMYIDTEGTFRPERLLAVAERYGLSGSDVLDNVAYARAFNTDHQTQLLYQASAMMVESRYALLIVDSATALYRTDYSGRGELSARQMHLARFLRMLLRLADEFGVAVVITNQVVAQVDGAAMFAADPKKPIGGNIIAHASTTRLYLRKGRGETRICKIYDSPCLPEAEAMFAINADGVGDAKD
#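 Test system: preformed human Rad51 ssDNA filaments; also added: Donor/quencher-labelled 47-bp dsDNA substrate; doses: 10 µM final, single point; times: 37 °C 15-min filament assembly, 30-min compound preincubation, 15-min exchange; detection: FRET fluorescence dequenching, excitation 485 nm, emission 520 nm; read-out basis: Fluorescence-based percent inhibition, control- and blank-normalised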
# Arbovirus anti – arbovirus infection inhibition; arbovirus infection cell-based antiviral screen; inhibition, % at 10 µM; 0.37% of 200,000 active; in the data active means inhibition above about 30%
# BB579 growth dn – yeast BB579 growth reduction in restrictive medium; S. cerevisiae BB579 growth, OD615, 48 h; inhibition, % at 10 µM; 0.51% of 140,000 active; AID 804;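 active means inhibition above a set limit, 3 SD over the mean compound inhibition, cut at about 44% in these data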
#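 Test system: Saccharomyces cerevisiae DeaD strain BB579, replicative lifespan model yeast | Buffer or medium: Restrictive CSMM-D medium | Doses: One dose, 10 µM compound with 0.25% DMSO | Incubation: 48 h exposure, 30 °C | Detection: Culture absorbance at 615 nm | Control set: Amphotericin B at 10 µg/mL as positive control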
# Hits are given with their value; n = inactive; x = no result given; ! = not confirmed by another sample.
SMILES,Measles CPE,Efa HMGR inh,Yeast lifespan up,Rad51 HR inh,Arbovirus anti,BB579 growth dn
CCCCCCc1cc2cc(C(=O)Nc3ccc(OC)cc3)c(=O)oc2cc1O,n,n,n,x,47,n
O=C(NNC(=O)c1ccccc1O)c1ccco1,x,n,x,n,n,x
O=C(/C=C\c1ccc(-c2ccccc2)o1)c1ccccc1,n,n,n,n,n,n
O=C(Nc1ccc(Br)cn1)c1cccc(-c2cc3ccccc3oc2=O)c1,n,n,75.7,n,n,n
CC[C@H](C)[C@@H](C(=O)N1CCNCC1)n1cc([C@@H](N)CO)nn1,x,n,x,n,n,x
COC(C/C=C/[C@H](O)[C@@H](C)OCc1ccccc1)OC,x,x,x,n,x,x
CNC(=O)c1ccc(OCc2ccccc2)c(OC)c1,76,n,n,n,n,n
CCC1=NN2C(=N)/C(=C\c3cccn3-c3ccc(OC)cc3)C(=O)N=C2S1,x,n,x,n,n,x
O=C(OCC#CCSc1nc2ccccc2s1)c1ccco1,n,n,n,n,n,n
Oc1ccc(/C=C/c2nc(-c3ccccc3O)n(-c3ccccc3)n2)cc1,n,n,n,n,n,98
CS(=O)(=O)C1=NSC2=NC(=O)/C(=C\c3cccn3-c3ccc(Cl)cc3)C(=N)N21,n,n,n,n,n,n
COc1cc(/C=C(\C#N)c2nc3ccc(C)cc3[nH]2)cc([N+](=O)[O-])c1O,x,n,x,n,44,x
C/C(=N\NC(=O)CNc1cccc(Cl)c1C)C1CC1,x,n,x,n,n,x
O=C(COc1cc(Cl)c(Cl)cc1Cl)N1CCN(c2ccccn2)CC1,x,n,x,n,n,x
O=[N+]([O-])c1ccccc1-c1ccc(/C=N/n2cnnc2)o1,n,n,n,n,n,n
O=c1c2ccccc2nc2sc3ccccc3n12,n,n,n,n,n,85
CC(C)(C)c1ccc(CN2N=C(/C=C/c3ccccc3)CCC2=O)cc1,x,n,x,n,n,x
CCN(CC)S(=O)(=O)c1ccc(N2CCOCC2)c(NC(=O)c2cccc3ccccc23)c1,n,n,n,n,n,n
CCOC(=O)c1ccccc1NS(=O)(=O)c1ccccc1,n,n,n,n,n,n
CC12CCC(C(=O)N(CSC(=S)N/N=C\c3ccccc3O)C1=O)C2(C)C (configuration not stated),n,9.9,x,n,n,n
Cc1ccc(/C=N/NC(=O)c2ccccn2)s1,n,n,n,n,n,n
Cc1ccc(Oc2cnc3ccccc3n2)cc1,67,n,n,n,n,n
CCOc1ccc(OCC(=O)c2c(O)c3ccccc3oc2=O)cc1,n,n,44.0,n,n,n
Cc1cccc(/C(N)=N/OC(=O)COc2ccc(Cl)c(C)c2)c1,23,n,n,x,n,n
CCOCC(=O)Nc1cc(C(=O)Nc2ccc(F)cc2)ccc1Cl,x,n,x,n,n,x
SMILES,Measles CPE,Efa HMGR inh,Yeast lifespan up,Rad51 HR inh,Arbovirus anti,BB579 growth dn
COc1ccccc1-c1nc(SCC(=O)NCC2CCCO2)c2c(=O)n(C)c(=O)n(C)c2n1 (configuration not stated),x,n,x,n,n,x
CCOC(=O)C1C(c2cc(OC)c(OC)c(OC)c2)NC(=S)NC1(O)C(F)(F)F (configuration not stated),n,n,n,n,n,n
CC1CCCN(C(=O)C2CCN(CC(C)c3ccccc3)CC2)C1 (configuration not stated),n,15,x,n,n,n
CN1C(=O)NC(c2ccc(O)cc2)C(C(=O)c2cccs2)C1(O)C(F)(F)F (configuration not stated),n,n,34,n,n,n
COc1cc(C(Nc2ccccn2)c2ccc3ccc(C)nc3c2O)cc(OC)c1O (configuration not stated),41,n,n,n,n,n
COc1ccc(/C=C2/SC(=O)N(NS(=O)(=O)c3ccccc3)C2=S)cc1OC,n,n,32,n,n,n
COc1cc(NC(=O)c2n[nH]c(=O)c3ccccc23)cc(OC)c1,x,x,x,n,x,x
C/C(=C\C(=O)c1ccc(Cl)s1)N(C)C,x,n,x,n,n,x
Cc1c(C(=O)N2CCc3ccccc32)cnn1C,n,11,n,n,n,n
O=C(CSc1nc(O)cc(=O)[nH]1)N1CCCc2ccccc21,47.6,n,n,n,n,n
CCOCCCN1CN(Cc2ccco2)CNC1=S,x,n,x,n,n,x
Nn1c(SCC(=O)NC(=O)Nc2ccc3c(c2)OCCO3)nnc1C1CC1,x,n,x,n,n,x
COc1cc(/C=C(\C#N)c2nc3ccc(C)cc3[nH]2)c([N+](=O)[O-])cc1OC,n,n,n,n,n,n
CCOc1ccc(N/C(SC)=C(/C#N)C(N)=O)cc1,n,n,n,n,n,n
O=S(=O)(NC1CC1)c1ccc(S(=O)(=O)N(Cc2ccccn2)C2CC2)cc1,x,x,x,n,x,x
COc1ccc(OC)c(-c2cnc(OC(C)(C)C)nc2OC(C)(C)C)c1,n,n,n,n,n,n
COc1cccc(OC)c1C(=O)N1CCN(S(=O)(=O)c2ccc(C)cc2)CC1,42.4,n,n,n,n,n
Cc1ccc2occ(/C=N/O)c(=O)c2c1,n,n,n,n,n,n
COc1ccccc1C(=O)C1CCCN(C(=O)CSc2ccccn2)C1 (configuration not stated),x,n,x,x,n,x
Cc1ccc(C(C2=C(O)CC(C)(C)CC2=O)C2C(=O)CC(C)(C)CC2=O)o1 (configuration not stated),n,n,44,n,n,n
COC(=O)C(CO)NC(=O)C(C)NC(=O)CNC(=O)OCc1ccccc1 (configuration not stated),x,n,x,n,n,x
O=C(CC(=O)c1ccccc1O)c1ccc(F)cc1,n,n,n,n,n,53
Cc1noc2ncnc(Sc3ccccc3Cl)c12,n,n,n,n,n,61
O=C1C(=O)c2c(C(=O)c3ccccc3)coc2-c2ccccc21,n,n,n,n,n,99
CSC1=NSC2=NC(=O)/C(=C/c3coc4ccccc4c3=O)C(=N)N12,n,n,n,n,n,68
Cc1ccc(N2C(=O)/C(=C\c3ccc(C(C)C)cc3)N=C2SC2CCOC2=O)cc1 (configuration not stated),n,n,n,n,39,n
Cc1ccc(/C=N/Nc2ccnc3cc(Cl)ccc23)c(C)c1,n,n,n,n,n,67.5
COc1ccc(Cl)cc1Nc1nc(-c2sc(NC(=O)c3ccccc3)nc2C)cs1,n,n,n,n,n,n
COc1cc(NC(=O)c2cc3nc(-c4ccccc4)cc(-c4ccccc4)n3n2)cc(OC)c1OC,n,17,n,n,n,n
Oc1ccc(-c2csc(-c3ccccc3)n2)cc1O,n,n,n,n,n,83
